Only some compounds are listed: those with a hit (about 3.5% of all), similar ones and a draw of the others.
RGS4 block = RGS4 inhibitors, primary screen, cell-based, HEK293 M3R inducible RGS4, calcium flux. Regulator of G-protein signaling 4 (Homo sapiens), P49798. Fluo-4 calcium flux; stronger effect = higher value; triggered by carbachol at its EC20. B-score at 10 µM. 0.45% of 310,000 active;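 active means B-score, a plate-corrected calcium signal, over three deviations above library mean, with baseline fluorescence within five deviations of library mean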;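 further: RGS4 expression induced by doxycycline in cells with stable M3 receptor; B-score is computed from the integrated fluorescence ratio over baseline after carbachol; higher B-score means a larger calcium signal and so more RGS4 inhibition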
Target sequence (P49798 whole entry, looked up): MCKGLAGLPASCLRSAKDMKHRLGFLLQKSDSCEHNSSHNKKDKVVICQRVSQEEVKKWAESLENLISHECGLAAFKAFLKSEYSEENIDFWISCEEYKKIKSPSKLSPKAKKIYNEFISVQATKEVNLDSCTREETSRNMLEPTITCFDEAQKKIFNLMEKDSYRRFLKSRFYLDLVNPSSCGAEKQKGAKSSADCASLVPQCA
MrgX1 agonist = agonists of human MrgX1 receptor, primary screen, HEK293 cells, Fluo-4 calcium flux | Mas-related G-protein coupled receptor member X1 (Homo sapiens), Q96LB2 | Fluo-4 calcium fluorescence, agonist mode; stronger effect = higher value | B-score at 10 µM | 0.44% of 310,000 active | AID 588627, 2011;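 active means calcium response B-score plate-corrected fluorescence ratio at least 3 library SD, with starting fluorescence B-score inside 5 SD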
Target sequence (Q96LB2 whole entry, looked up): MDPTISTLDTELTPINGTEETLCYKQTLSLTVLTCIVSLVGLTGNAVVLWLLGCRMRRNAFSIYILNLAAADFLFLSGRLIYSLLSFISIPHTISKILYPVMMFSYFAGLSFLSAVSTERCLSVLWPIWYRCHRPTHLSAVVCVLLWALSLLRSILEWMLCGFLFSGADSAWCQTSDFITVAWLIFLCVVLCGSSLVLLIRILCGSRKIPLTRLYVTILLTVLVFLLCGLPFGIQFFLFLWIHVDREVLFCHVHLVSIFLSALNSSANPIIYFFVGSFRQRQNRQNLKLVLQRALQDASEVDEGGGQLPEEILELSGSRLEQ
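Assay system: stable human MrgX1 HEK293 cell line. Quantity: 15,000 cells per well. Schedule: cells plated overnight, dye loaded 0.5 h 37 °C, 0.5 h room temperature. Detection: Fluo-4 NW calcium-flux fluorescence, kinetic read. Read-out basis: peak-minus-minimum fluorescence over baseline, converted to B scores. Control set: positive and negative control wells on each plate.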
MrgX1 PAM = positive allosteric modulators of MrgX1, primary screen, HEK293 cells, Fluo-4 calcium flux; Mas-related G-protein coupled receptor member X1 (Homo sapiens), Q96LB2; FDSS; stronger effect = higher value; B-score at 10 µM; 0.63% of 310,000 active;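 active means plate-corrected calcium response at least 3 library SD above typical, normal starting fluorescence, not activating the receptor alone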;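 further: compound read alongside a low EC10 to EC30 dose of BAM8-22 agonist; peak minus trough fluorescence over baseline measured at the second addition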
MrgX1 antagonist = antagonists of human MrgX1 receptor, primary screen, HEK293 cells, Fluo-4 calcium flux | Mas-related G-protein coupled receptor member X1 (Homo sapiens), Q96LB2 | BAM8-22 antagonism; stronger effect = lower value | B-score at 10 µM | 1.3% of 310,000 active | AID 588676, 2011;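 active means calcium-response B-score plate-corrected more than 3 library SD below zero, starting fluorescence within 5 deviations, no agonist response on first addition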;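 further: peak minus trough fluorescence over baseline after final BAM8-22 challenge near maximal dose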
RGS4 act = RGS4 potentiators or activators, primary screen, cell-based, HEK293 M3R inducible RGS4, calcium flux. 0.92% of 310,000 active. carbachol calcium flux Fluo4; stronger effect = lower value. B-score at 10 µM;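 active means B-score of the integrated calcium signal more than 4 SD below the library mean, with starting fluorescence not abnormally high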;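 further: negative B-score means reduced calcium response which marks RGS4 activation or potentiation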
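Also added: carbachol at ECmax as muscarinic agonist stimulus; Assay system: HEK293 cells with stable M3R and inducible RGS4; Timing: overnight RGS4 induction, 30 min dye load 37 °C, 20 min compound RT; Measured by: Fluo4-AM (2 µM) calcium-flux fluorescence, kinetic read.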
Hits are given with their value; – = inactive; · = not tested or not shown.

SMILES	RGS4 block	MrgX1 agonist	MrgX1 PAM	MrgX1 antagonist	RGS4 act
O=C(CN(Cc1ccc(F)cc1)C(=O)Cn1nnc2ccccc21)NCC1CCCO1 (stereo unspecified)	–	–	16.5	–	–
CN(C)c1ccc(-c2sc(Nc3ccccc3)n[n+]2-c2ccc(F)cc2)cc1	–	46.7	–	–	–
CCN(CCCC(=O)c1ccc(F)cc1)CCc1ccccc1	–	–	–	–	-7.1
CC(C)N1C(=O)S/C(=C/c2ccc(Sc3nc4ccccc4[nH]3)o2)C1=O	–	–	–	-7	–
CN(C)S(=O)(=O)c1ccc(S(=O)(=O)NCc2cccs2)cc1	–	–	–	–	–
O=[N+]([O-])c1ccc(Cl)c(S(=O)(=O)Nc2ccc(-c3ccc(N4CCCC4)nn3)cc2)c1	–	–	–	–	–
CC1=NN(C(N)=S)C(=O)C1N=Nc1cccc(Cl)c1C (stereo unspecified)	–	–	8.6	–	–
Cn1c(C(=O)O)cnc1Sc1ncc(C(F)(F)F)cc1Cl	–	–	–	–	–
CC(=O)Nc1ccc(-c2csc(Nc3ccc(Cl)cn3)n2)cc1	–	–	7.16	–	–
S=C(NCCc1ccccc1)NN=C1CCCCCC1	–	–	7.4	–	–
CC(C)=CCc1c(O)cc2oc3c(CC=C(C)C)c(O)c(O)c(CC=C(C)C)c3c(=O)c2c1O	–	–	–	-5.6	–
COc1ccc(CN(C)S(=O)(=O)c2nnc(NC(=O)c3ccccc3)s2)cc1OC	–	–	–	–	–
COc1ccc(CCNC(=O)CCNC(=O)c2ccc([N+](=O)[O-])cc2)cc1	–	–	–	–	–
Cc1ccc(C(C)C)c(OCC(=O)NS(=O)(=O)c2ccc(Cl)cc2)c1	–	–	–	–	–
Cc1cccn2c(=O)c(/C=C(\C#N)S(=O)(=O)c3ccccc3)c(N3CCN(Cc4ccccc4)CC3)nc12	–	–	–	–	-7.2
O=C(CSc1nc2ccccc2c(=O)n1Cc1ccco1)c1ccccc1	–	–	–	–	–
O=C(Nc1cc2c3c(c1)C1CCCC1CN3CC1CCCC21)c1ccccc1 (stereo unspecified)	–	–	–	-12.6	-9.78
O=C(CN1C(=O)S/C(=C\c2ccccn2)C1=O)Nc1ccccc1	–	–	–	–	–
Clc1ccc2nc(COc3ccccc3)[nH]c2c1	–	–	–	–	–
Cc1ccc(NC(=O)/C(C#N)=C/c2ccc(C)s2)c(C)c1	–	–	–	-4.7	–
Nc1ccc(/C=C/C(=O)c2ccco2)cc1	–	49.7	–	–	–
CCOc1ccc(-c2cc(N3C(=O)Nc4ccccc4N3O)n[nH]2)cc1	–	–	–	-6.69	–
CN(C(=O)C1CCC(CNS(=O)(=O)c2cccc3cccnc23)CC1)C1CCCCC1 (stereo unspecified)	–	–	–	–	–
O=[N+]([O-])c1ccc(N/N=C/c2ccc[nH]2)cc1	·	27	–	–	·
O=C1CC(c2ccccc2)CC(O)=C1C=NCc1ccncc1 (stereo unspecified)	–	–	–	-6.4	–
SMILES	RGS4 block	MrgX1 agonist	MrgX1 PAM	MrgX1 antagonist	RGS4 act
O=C(N/N=C/c1cc(Br)cc([N+](=O)[O-])c1O)c1ccc(NC(=O)c2ccc(F)cc2)cc1	–	–	–	–	–
CC(=O)/C(N=Nc1cc2c(c([N+](=O)[O-])c1C)C(C)(C)CC2(C)C)=C(\C)O	–	–	9.4	–	–
CCOC(=O)c1cc2sc(C)cc2n1CC(=O)N(CC)CC	–	–	–	–	–
COC(=O)c1[nH]c2ccccc2c1NC(=O)CNC1CCCCC1	–	–	–	–	-6.99
Cc1nn(C)cc1/C=N/NC(=O)Cn1cncn1	–	–	–	–	–
CN(C)S(=O)(=O)c1cccc(NC(=O)c2ccc(S(=O)(=O)N3CCCCC3)cc2)c1	–	–	–	–	–
CCOc1ccc(OCc2cccc(C(=O)Nc3ccc(CN4CCCCC4)cc3)c2)cc1	–	–	–	–	-7.33
COc1ccccc1-c1cn[nH]c1-c1ccc(OCc2ccccc2)cc1O	–	–	–	–	–
OCCCNCc1ccc(N(c2ccccc2)c2ccccc2)cc1	–	–	–	–	-7.3
Cc1ccc(-n2nc(C)c3c(C(=O)OCC(=O)N(C)C4CCS(=O)(=O)C4)cc(-c4ccccc4)nc32)cc1 (stereo unspecified)	–	–	–	–	–
O=C(Nc1ccc(-c2cn3c(n2)SCC3)cc1)c1ccc2ccccc2n1	–	–	–	–	-7.38
C(C#CCCCCCCCCC[n+]1ccccc1)#CCCCCCCCCC[n+]1ccccc1	–	–	–	–	-12.2
CCOc1cc(/C=C2\CCCc3c2nc2ccccc2c3C(=O)O)ccc1OC	–	–	–	–	–
O=C(CN(c1ccccc1)S(=O)(=O)c1ccccc1[N+](=O)[O-])Nc1cccnc1	–	–	–	–	–
CC1(C)CC(=O)c2sc(NS(=O)(=O)c3ccc([N+](=O)[O-])cc3)nc2C1	–	–	8.02	–	–
COc1ccc(/C=N/Nc2nc(Nc3ccccc3)nc(N3CCCC3)n2)cc1	–	–	–	-5.9	–
CCOc1c(C=C(C#N)C#N)c2ccccc2n1CC	–	–	–	-5.39	–
CC(C)CNC(=O)[C@@H]1CSC2c3ccccc3C(=O)N21 (stereo partly specified)	–	–	–	–	–
CC1(C)Cc2c(C#N)c(N3CCN(C(=O)c4ccccc4)CC3)nc(-c3ccco3)c2CS1	·	–	–	–	·
COc1ccc(Oc2nc(OC)cc(OC)n2)cc1	–	–	–	–	–
O=C(NNC(=S)NC(=O)c1ccccc1)c1ccc([N+](=O)[O-])cc1	–	77	–	–	–
CCOC(=O)N1CCN(C(=O)COC(=O)CN(C)S(=O)(=O)c2ccc(NC(C)=O)cc2)CC1	–	–	–	–	–
CCOC(=O)C1CCN(S(=O)(=O)c2ccc3c(c2)NC(=O)CS3)CC1	–	–	–	–	–
Cc1ccc(C(=O)C[n+]2cc(Br)cc(Br)c2)cc1	–	–	15	–	–
COc1ccc(/C=C/C(=O)C2CC2)cc1COc1c(C)cccc1C	–	–	–	–	-8.53
Cc1nn(Cc2c(Cl)cccc2Cl)c(C)c1NC(=O)CCCn1nc(C)c([N+](=O)[O-])c1C	–	–	–	-4.5	–
CC1CCCCN1C(=O)CN(C)S(=O)(=O)c1cccc2nsnc12 (stereo unspecified)	–	–	–	–	–
COCc1cc(C)nc(N/N=C/c2ccc(Cl)c(Cl)c2)c1C#N	–	–	–	–	–
O=C(O)COc1cccc(/C=C2/SC(=S)N(Cc3ccccc3)C2=O)c1	5.7	–	–	–	–
Cc1cc2n(c1)CCn1c(C)ccc1-2	–	–	–	-4.6	–

Assay outcomes as filed in PubChem.
